# Measured values published in PubChem BioAssay.
# The source made the active and inactive calls.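 The calls were made as follows, unless noted: active = inhibition of the reporter signal at or above 50%; inactive = inhibition below 50%.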
# How the values were obtained:
# [1] = inhibitors of TNFa-induced NFkB p65 translocation, primary screen, imaging, HUVEC, MLSMR starter and 10KST1 sets (AID 438;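 active = inhibition above 20% together with a positive visual image hit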;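 also: compound added about 3h40 before a 20 min TNFalpha stimulation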;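 as to inhibition: signal is the nuclear over cytoplasmic p65 intensity ratio per well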); conditions: HUVEC TNFa-induced p65 nuclear translocation; cell count: measured here: nuclei count (cytotoxicity indicator), at 2.08 µM; inhibition: at 2 µM, stronger effect = higher value, 0% TNFa-plus-vehicle, 100% no-TNFa wells
# [2] = inhibitors of mutant huntingtin aggregation, primary screen, imaging, exon1htt(103Q)mCFP cells, high-content imaging (AID 483;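 active = visual image review flags a hit and inhibition of aggregation exceeds 20%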;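 also: compound exposure lasted 3 days before fixation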;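 as to nuclei count: percent of the per-plate median nuclei count of sample wells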); conditions: exon1htt(103Q)mCFP cell line, aggregate imaging, at 2 µM; inhibition of aggregation: stronger effect = higher value; nuclei count: measured here: cell count, toxicity
# [3] = inhibitors of E-selectin induction by TNFa, primary screen, imaging, HUVEC, immunofluorescence, MLSMR starter and 10KST1 sets (AID 487;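 active = visually confirmed hit in the image check and inhibition above 20%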;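 as to inhibition: signal is fraction of cell area covered by stained E-selectin grains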;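 as to nuclei count: 100% = median nuclei count of all wells on the same plate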); conditions: HUVEC TNFalpha-induced E-selectin immunofluorescence imaging, at 2 µM; inhibition: stronger effect = higher value; nuclei count: measured here: cell number, toxicity
# [4] = biological target: Voltage-gated potassium channel subunit beta-2 (Rattus norvegicus) (UniProt P62483); experiment: KvBeta enzyme negative modulators, primary screen, biochemical, NADPH fluorescence (AID 622;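 active = fluorescence slope higher than the sample average by over 3 SD, cut at about -0.22 in these data, passing the limit was not always enough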;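 also: slope of raw intensity against log time taken from 70 to 1610 s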); conditions: recombinant KvBeta, 4-cyanobenzaldehyde reduction, at 10 µM, stronger effect = higher value
# [5] = biological target: Voltage-gated potassium channel subunit beta-2 (Rattus norvegicus) (UniProt P62483); experiment: KvBeta positive modulators, primary screen, biochemical, NADPH fluorescence (AID 623;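 active = NADPH fluorescence slope more negative than the mean of all samples by about 3 SD, 99.7% confidence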;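 also: fluorescence intensity change per second fitted from 20 to 320 s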); conditions: Recombinant KvBeta, NADPH fluorescence decrease slope, 10 min; at 10 µM; stronger effect = lower value
# [6] = biological target: Muscarinic acetylcholine receptor M4 (Homo sapiens) (UniProt P08173); experiment: compounds altering M4/GIRK thallium flux, either direction, primary screen, M4 allosteric agonist project, cell-based, HEK293 M4/GIRK, BTC-AM (AID 625;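 active = fluorescence slope after compound addition differing from the mean of all tested samples at 99.7% confidence, mostly higher but some lower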;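 also: thallium influx through GIRK channels coupled to M4 in HEK293 cells with BTC-AM dye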); conditions: at 10 µM, actives lie on both sides
# In short: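 Assay system: HEK293 cells with M4 receptor and GIRK channels / Controls: carbachol and DMSO controls / Schedule: 1 h dye loading, 2 min kinetic read / Technique: kinetic fluorescence with BTC-AM dye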
# [7] = inhibitors of Sendai virus-induced IRF3 signaling, primary screen, TLR/RLR signaling modifier project, cell-based, Sendai virus stimulus, luciferase, 10K MLSCN set (AID 602276;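 active = inhibition at or above 50% at 10 µM; inactive = inhibition below 50%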;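 also: firefly luciferase from ISG56 promoter only with Renilla not read in this screen; 0% = Sendai virus plus DMSO and 100% = medium plus DMSO without virus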); conditions: HEK293 RL24 IRF3 luciferase reporter, at 10 µM, stronger effect = higher value
# [8] = inhibitors of poly I:C-induced TLR3 signaling, primary screen, cell-based, poly I:C stimulus, luciferase, 10K MLSCN set (AID 602277); conditions: HEK293-TLR3 RL24 IRF3 luciferase reporter, at 10 µM, stronger effect = higher value
# Chain of Voltage-gated potassium channel subunit beta-2 (Rattus norvegicus) (P62483 whole entry, looked up): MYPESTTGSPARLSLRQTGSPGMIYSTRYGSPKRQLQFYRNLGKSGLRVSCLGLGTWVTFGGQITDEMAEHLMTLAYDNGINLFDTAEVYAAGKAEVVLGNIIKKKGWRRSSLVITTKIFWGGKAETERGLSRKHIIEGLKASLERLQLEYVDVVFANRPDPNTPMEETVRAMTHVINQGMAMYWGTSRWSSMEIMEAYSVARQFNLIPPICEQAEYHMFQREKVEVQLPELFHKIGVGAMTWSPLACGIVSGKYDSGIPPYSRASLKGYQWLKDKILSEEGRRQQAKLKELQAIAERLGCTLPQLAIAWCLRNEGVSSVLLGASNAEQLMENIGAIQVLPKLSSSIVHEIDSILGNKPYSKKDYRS
# Chain of Muscarinic acetylcholine receptor M4 (Homo sapiens) (P08173 whole entry, looked up): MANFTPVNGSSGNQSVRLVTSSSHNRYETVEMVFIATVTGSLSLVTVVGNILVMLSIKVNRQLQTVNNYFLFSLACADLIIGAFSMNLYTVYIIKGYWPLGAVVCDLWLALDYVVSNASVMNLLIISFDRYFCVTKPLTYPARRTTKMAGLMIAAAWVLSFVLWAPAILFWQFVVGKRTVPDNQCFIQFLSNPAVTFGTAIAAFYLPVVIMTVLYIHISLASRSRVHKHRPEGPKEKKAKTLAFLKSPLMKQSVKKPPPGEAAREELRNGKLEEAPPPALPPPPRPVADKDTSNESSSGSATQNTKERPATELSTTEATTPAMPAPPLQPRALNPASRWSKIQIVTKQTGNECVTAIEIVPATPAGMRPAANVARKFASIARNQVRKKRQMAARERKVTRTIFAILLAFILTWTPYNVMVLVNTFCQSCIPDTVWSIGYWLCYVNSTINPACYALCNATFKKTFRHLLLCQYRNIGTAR
SMILES,cell count [1],inhibition [1],inhibition of aggregation [2],nuclei count [2] [%],inhibition [3],nuclei count [3] [%],fluorescence slope [4],NADPH fluorescence slope [5],fluorescence slope [6],inhibition [7],inhibition [8]
O=C(c1ccccc1)N1CCCCC(Sc2nnnn2-c2ccccc2)C1=O (centres undefined),385,-15.4% (inactive),28.5% (inactive),76.4,-112% (inactive),134,-0.546 (inactive),-2.4e-05 (inactive),0.00399 (inactive),4.27% (inactive),4.71% (inactive)
C=CCSc1nc2c(c(=O)[nH]c(=O)n2C)n1C(C)C,309,-11.3% (inactive),-2.8% (inactive),110,33% (inactive),97.6,-0.579 (inactive),8.7e-06 (inactive),0.00565 (inactive),2.75% (inactive),14.4% (inactive)
O=C(CN1C(=O)NC2(CCCCCC2)C1=O)N1CCC(Cc2ccccc2)CC1,444,2.9% (inactive),-3.9% (inactive),99.8,-38.1% (inactive),104,-0.366 (inactive),2.2e-05 (inactive),0.00581 (inactive),0.617% (inactive),15.9% (inactive)
CCn1c(CNc2ccc(C)cc2)nnc1SCC(=O)NCc1ccccc1,648,13.4% (inactive),5.4% (inactive),81.4,-45% (inactive),115,-0.486 (inactive),0.000173 (inactive),0.00606 (inactive),-9.51% (inactive),-4.1% (inactive)
COc1cccc(C2=NOC(C(=O)Nc3ccc(C(C)=O)cc3)C2)c1 (centres undefined),808,-16.3% (inactive),-6.4% (inactive),107,-49.8% (inactive),80,-0.583 (inactive),2.1e-05 (inactive),0.00535 (inactive),-34.2% (inactive),-61.5% (inactive)
Cc1nc(CNS(=O)(=O)c2ccc3c(c2)OCCO3)cs1,309,0.5% (inactive),10.1% (inactive),106,12.1% (inactive),110,-0.568 (inactive),-2.7e-05 (inactive),0.00404 (inactive),-8.22% (inactive),-38.6% (inactive)
COC(=O)c1cc(O)c(OCc2ccccc2)c(O)c1,775,-2.2% (inactive),20.1% (inactive),112,-8.4% (inactive),112,-0.552 (inactive),4.3e-05 (inactive),0.00449 (inactive),-22% (inactive),-58.4% (inactive)
Cc1cc(NC(=O)c2ccccc2Oc2ccccc2)no1,708,-0.2% (inactive),23.9% (inactive),102,23.9% (inactive),101,-0.532 (inactive),-6.9e-05 (inactive),0.00465 (inactive),12.4% (inactive),9.02% (inactive)
CCOC(=O)c1sc2nc3c(cc2c1N)COC(C)(C)C3,746,-5.9% (inactive),0.2% (inactive),105,8.8% (inactive),105,-0.432 (inactive),-5.4e-06 (inactive),0.0043 (inactive),-38.4% (inactive),-104% (inactive)
Cc1ccc(CC23CN4CCN(CC(C4)C2O)C3)c(C)c1 (centres undefined),435,0% (inactive),2% (inactive),107,-40.9% (inactive),116,-0.494 (inactive),-2.9e-05 (inactive),0.0044 (inactive),18.9% (inactive),14.1% (inactive)
COc1cc(NC(=O)c2cc(-n3cnnc3)ccc2Cl)cc(OC)c1,224,-8.1% (inactive),-12.2% (inactive),97.9,-46.1% (inactive),95.5,-0.479 (inactive),-8.2e-05 (inactive),0.00479 (inactive),15.2% (inactive),17.9% (inactive)
COc1cccc(-n2c(C)nc3c(cnn3-c3ccc(C)cc3)c2=O)c1,684,-5% (inactive),2.3% (inactive),111,-67.2% (inactive),118,-0.577 (inactive),2.9e-06 (inactive),0.00597 (inactive),-34.8% (inactive),-67.9% (inactive)
Cc1ccc(NS(=O)(=O)c2cn(C)cn2)cc1,491,-0.5% (inactive),7.8% (inactive),89.1,3.6% (inactive),107,-0.44 (inactive),-0.000336 (inactive),0.00531 (inactive),15.2% (inactive),17.6% (inactive)
CCOC(=O)CCC(=O)Nc1ccc(S(=O)(=O)N2CCCC2)cc1,720,-3% (inactive),3.2% (inactive),98.3,-15.9% (inactive),126,-0.468 (inactive),2.8e-05 (inactive),0.00707 (inactive),-1.78% (inactive),100% (active)
